Measurements taken from paper PMC12120886 (Plant Biotechnology Journal, 2025).

Tests used:
LcTPS3 = experiment: malachite green phosphate-release assay, Michaelis-Menten fit; format: biochemical, Liriodendron chinense; details: 5 mM MgCl2, 50 mM MOPS pH 7.0 (optimum printed as pH 7.5), 35 °C, FPP 0-25 μM
Method in brief: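 Recombinant His-tagged enzyme was expressed from pET-28a(+) in E. coli BL21(DE3) pLysS, induced with 1 mM IPTG at 16 °C for 16 h, and bead-purified. FPP (0–25 μM) was reacted with 5 mM MgCl2 in 50 mM MOPS pH 7.0 at 35 °C for 15 min. Phosphatase-released phosphate was read by malachite green at 620 nm. Km came from a Michaelis–Menten fit of initial velocity versus [FPP].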

STpGMAS = molecular target: T1, STpGMAS (Tanacetum parthenium, UniProt F8UL80); experiment: GC-MS of germacrene A from yeast expressing the synthase with ERG20; format: cell-based; details: S. cerevisiae JCR27, endogenous FPP
T1 sequence (F8UL80 1-559): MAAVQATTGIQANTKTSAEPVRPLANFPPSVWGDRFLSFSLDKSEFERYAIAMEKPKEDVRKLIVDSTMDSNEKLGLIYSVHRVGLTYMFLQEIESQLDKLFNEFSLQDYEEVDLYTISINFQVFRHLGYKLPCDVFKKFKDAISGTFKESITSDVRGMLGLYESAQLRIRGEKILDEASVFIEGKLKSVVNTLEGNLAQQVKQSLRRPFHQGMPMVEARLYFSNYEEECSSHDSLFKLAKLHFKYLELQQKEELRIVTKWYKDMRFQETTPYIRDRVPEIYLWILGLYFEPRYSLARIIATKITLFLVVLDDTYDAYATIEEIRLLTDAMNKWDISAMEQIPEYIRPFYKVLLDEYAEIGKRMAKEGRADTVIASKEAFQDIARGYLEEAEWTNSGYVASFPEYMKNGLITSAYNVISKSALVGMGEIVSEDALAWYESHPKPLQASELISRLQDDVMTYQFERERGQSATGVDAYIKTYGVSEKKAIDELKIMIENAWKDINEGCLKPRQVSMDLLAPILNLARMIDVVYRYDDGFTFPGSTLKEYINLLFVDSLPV

LsLTC2 = molecular target: T2, LsLTC2 (Lactuca sativa, UniProt Q8S3A5); experiment: as above; format: cell-based; details: S. cerevisiae JCR27, endogenous FPP
T2 sequence (Q8S3A5 1-557): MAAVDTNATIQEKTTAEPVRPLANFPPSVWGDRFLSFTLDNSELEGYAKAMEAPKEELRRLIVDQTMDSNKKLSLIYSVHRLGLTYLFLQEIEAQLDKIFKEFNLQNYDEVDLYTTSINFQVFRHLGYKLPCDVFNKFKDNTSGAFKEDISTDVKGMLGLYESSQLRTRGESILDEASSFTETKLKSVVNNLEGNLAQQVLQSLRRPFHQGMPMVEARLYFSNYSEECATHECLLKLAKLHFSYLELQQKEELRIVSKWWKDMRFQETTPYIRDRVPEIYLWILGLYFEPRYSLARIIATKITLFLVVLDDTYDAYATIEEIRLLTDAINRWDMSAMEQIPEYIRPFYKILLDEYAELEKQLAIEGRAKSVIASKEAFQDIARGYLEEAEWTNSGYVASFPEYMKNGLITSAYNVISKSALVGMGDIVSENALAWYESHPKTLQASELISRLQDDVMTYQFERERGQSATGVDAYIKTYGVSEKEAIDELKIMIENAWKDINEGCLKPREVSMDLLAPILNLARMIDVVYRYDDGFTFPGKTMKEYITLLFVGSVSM

CC(C)=CCC/C(C)=C/CC/C(C)=C/COP(=O)(O)OP(=O)(O)O [FPP]
Km (LcTPS3): 17.7 ± 0.47 µM | GC-MS of germacrene A from yeast expressing the synthase with ERG20 (STpGMAS): co‐expressed LcTPS3, NPGAS, LsLTC2 and STpGMAS with a yeast–derived farnesyl diphosphate synthase (EGR20) | GC-MS of germacrene A from yeast expressing the synthase with ERG20 (LsLTC2): co‐expressed LcTPS3, NPGAS, LsLTC2 and STpGMAS with a yeast–derived farnesyl diphosphate synthase (EGR20)
